Screening results (PubChem)
LMPTP inh: LMPTP phosphatase inhibitors, primary screen, biochemical, fluorescence intensity, uHTS. recombinant LMPTP-A, OMFP fluorogenic substrate. inhibition, % at 20 µM. actives 0.22% (n = 360,000). AID 651560, 2012;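 active means compounds that cut the enzyme signal by at least half of the control window in the single-dose screen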
Target sequence (P24666 whole entry, looked up): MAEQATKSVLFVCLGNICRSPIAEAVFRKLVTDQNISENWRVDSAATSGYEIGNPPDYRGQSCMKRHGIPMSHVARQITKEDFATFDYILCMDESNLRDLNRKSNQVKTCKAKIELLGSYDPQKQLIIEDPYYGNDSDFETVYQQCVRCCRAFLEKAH
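Assay system: LMPTP-A phosphatase enzyme | Input: 0.625 nM enzyme | Also added: Fluorogenic phosphatase substrate OMFP at 400 µM final | Compound dosing: One test concentration per compound, 20 µM, with 3% DMSO overall | Schedule: 50 min enzyme reaction at room temperature, protected from light | Signal: Fluorescence intensity | Benchmarks: no-enzyme and uninhibited controls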
NadD inh: inhibitors of S. aureus NadD, primary screen, biochemical, colorimetric, uHTS. Nicotinate-nucleotide adenylyltransferase NadD (Staphylococcus aureus N315). purified NadD enzyme, colorimetric absorbance read-out. inhibition, % at 20 µM. actives 0.78% (n = 360,000). AID 602399, 2012; in the data active means inhibition above about 26%
STEP block: STEP phosphatase inhibitors, primary screen, biochemical, fluorescence intensity, uHTS. inhibition, % at 20 µM. actives 0.25% (n = 360,000). Tyrosine-protein phosphatase non-receptor type 5 (Homo sapiens), P54829. recombinant STEP, OMFP fluorogenic substrate. AID 588621, 2011;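 active means inhibition at 20 µM, scaled per plate between control wells, above about 37%, limit read from the data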
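Material: STEP (striatal-enriched tyrosine phosphatase) enzyme, cell-free; Compound dosing: 20 µM single dose in 1% DMSO; Technique: fluorescence read at 480 nm ex / 540 nm em; Times: reaction 20 min, ambient temperature; Medium: 50 mM Bis-Tris pH 6.0 with 2.5 mM DTT and 0.005% Tween 20; Also added: OMFP at 25 µM.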
Scp1 inh: Scp-1 phosphatase inhibitors, primary screen, biochemical, colorimetric, uHTS; AID 493091, 2011; Recombinant Scp1, phosphopeptide, malachite green phosphate absorbance; inhibition, % at 20 µM; actives 0.88% (n = 340,000);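 active means inhibition above about 50% at 20 µM, limit read from the data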
Target sequence (Q9GZU7 76-261 limits assumed): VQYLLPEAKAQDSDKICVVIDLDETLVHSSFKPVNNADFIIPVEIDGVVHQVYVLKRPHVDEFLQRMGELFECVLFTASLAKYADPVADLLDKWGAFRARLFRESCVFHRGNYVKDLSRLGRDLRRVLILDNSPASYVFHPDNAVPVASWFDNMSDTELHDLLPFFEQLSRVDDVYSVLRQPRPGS
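Test system: SCP-1 phosphatase catalytic domain, residues 76-261; measured by: colorimetric phosphate reagent with accelerator and stabiliser, absorbance at 630 nm; timing: enzyme reaction 45 min at room temperature, colour 5 min, stabilisation 30 min; also added: Phosphorylated 17-residue peptide substrate; compound dosing: one concentration, 20 µM, with 1.0% DMSO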
rCAG binder: binders of r(CAG) RNA repeats, primary screen, biochemical, fluorescence. r(CAG) RNA repeat, TO-PRO-1 dye displacement fluorescence. actives 1.3% (n = 370,000). inhibition, % at 3 µM. AID 651821, 2012;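 active means inhibition above the plate cutoff, the mean of all test compounds on that plate plus 3 SD, cut at about 35% in these data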;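 further: higher means more dye released from RNA so lower well fluorescence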
NadD inh conf: inhibitors of S. aureus NadD, confirmation, biochemical, colorimetric, single concentration | shares compounds with NadD inh | purified S. aureus NadD, colorimetric enzyme assay | inhibition, % at 20 µM | actives 13% (n = 2,000); in the data active means inhibition mostly above about 42%, no sharp cut-off; inactive means mostly below about 42%
Of the large screens only hits and unclear results are named; the others gave an inactive call (follow-up assays come after a bar, where shown). The list is not random: actives were taken first. Their share in the collection is about 2.6%.

Nc1ccc2c(c1)C/C(=C/c1ccco1)C2=O	LMPTP inh 67, NadD inh 31, Scp1 inh 73 | NadD inh conf inactive
Cc1nc([N+](=O)[O-])cn1CC(Cl)Cn1cc([N+](=O)[O-])nc1C	none (no result: LMPTP inh, NadD inh, STEP block, Scp1 inh)
COc1ccc(-c2[nH]ncc2CN2CCCCCCC2)c(OC)c1	NadD inh 30 | NadD inh conf inactive
Cc1ccc(Cc2cnc(NC(=O)/C(C#N)=C/c3ccc(-c4ccc([N+](=O)[O-])cc4)o3)s2)cc1	NadD inh 48 | NadD inh conf inactive
Clc1ccc(-c2nnc(SCc3cccc4ccccc34)n2-c2ccc(Cl)cc2)cc1	none (no result: LMPTP inh, NadD inh, STEP block, Scp1 inh)
COc1ccc(C(=O)/C=C/Nc2ccc(S(=O)(=O)Nc3cc(OC)nc(OC)n3)cc2)c(OC)c1	NadD inh 32 | NadD inh conf inactive
Cc1cc(/C=N/NC(=O)c2cc3ccccc3o2)c(C)n1C	NadD inh 35 | NadD inh conf inactive
O=C(N[C@H]1C/C=C\C[C@@H](CC(=O)N(CCO)Cc2ccccc2)C(=O)N[C@H](Cc2c[nH]c3ccccc23)COC1=O)OCC1c2ccccc2-c2ccccc21	NadD inh 36 | NadD inh conf inactive
CC1(C)Cc2c(c(N3CCOCC3)nc3sc4c(NN)ncnc4c23)CS1	NadD inh 34 | NadD inh conf inactive
C=CCN1c2ccccc2C(=O)C(C)S1(=O)=O (centres undefined)	none
CC(=O)c1cccc(S(=O)(=O)N2CCCC(c3nc4c(nnn4Cc4cccc(Cl)c4)c(=O)[nH]3)C2)c1 (centres undefined)	NadD inh 46 | NadD inh conf inactive
CC(=O)Nc1ccc(S(=O)(=O)/N=C2\SCCN2S(=O)(=O)c2ccc(NC(C)=O)cc2)cc1	NadD inh 58 | NadD inh conf inactive
Cc1nnc(NC(=O)c2ccc(S(=O)(=O)N(C)Cc3ccccc3)cc2)o1	none (no result: rCAG binder)
Cc1nn(CC(=O)Nc2ccc3c(c2)nc2n3CCN(C3CCCCC3)C2)c(=O)c2ccccc12	NadD inh 32 | NadD inh conf inactive
CN(C)/C=C/C(=O)c1ccc(Oc2ccccc2)cc1	none
O=C(Cc1cn2ccsc2n1)Nc1nc2c(s1)CN(Cc1ccccc1)CC2	LMPTP inh 61, NadD inh 35 | NadD inh conf inactive
Cc1cc2ccccn2c1C(=O)c1ccc(Cl)cc1	none
Cc1cc(Br)c2nc(-c3ccccc3)c(Cc3cccc(Cl)c3)n2c1	NadD inh 31 (no result: STEP block, Scp1 inh) | NadD inh conf inactive
Cn1c(=O)c2c([nH]c(=S)n2Cc2ccc(Cl)cc2)n(C)c1=O	NadD inh 32 | NadD inh conf inactive
C#CCOCCOCCOCCNc1nc(N2CCN(C(=O)CCCCCCCCCCNC(=O)Cn3cc(CCCCCN)nn3)CC2)nc(N2CCN(C(=O)CCCCCCCCCCNC(=O)Cn3cc(C[C@@H](C)O)nn3)CC2)n1	none (no result: rCAG binder)
Cc1cccc(NS(=O)(=O)c2ccc3c(c2)Cc2cc(S(=O)(=O)Nc4cccc(C)c4C)ccc2-3)c1C	NadD inh 36 | NadD inh conf inactive
Cc1ccc(C2C(C(=O)c3cc4ccccc4o3)=C(O)C(=O)N2c2cc(C)on2)cc1 (centres undefined)	none
O=C(NC1CCCCN(Cc2cccc(C(F)(F)F)c2)C1=O)c1ccc(COc2ccccc2)cc1 (centres undefined)	none (no result: LMPTP inh, NadD inh, STEP block, Scp1 inh)
Nc1cccc(Nc2ccccc2)c1	none
O=C(Nc1nc2c(s1)CN(Cc1ccccc1)CC2)c1cccc(S(=O)(=O)N2CCc3ccccc32)c1	NadD inh 34 | NadD inh conf inactive
CCCCN1/C(=C/c2ccc3ccccc3[n+]2CC)Sc2ccccc21	none (no result: rCAG binder)
Cc1nn(-c2ccccc2)c(C)c1/C=N\NC(=O)CSc1nc2ccccc2n1Cc1ccc(Cl)cc1	none (no result: LMPTP inh, NadD inh, STEP block, Scp1 inh)
O=C(O)CCC(=O)Nc1sc2c(c1C(=O)Nc1ccccc1)CCCCC2	none
COC(=O)c1ccc(Cn2nnc3c(=O)[nH]c(C4CCCN(S(=O)(=O)c5ccc(C)cc5)C4)nc32)cc1 (centres undefined)	NadD inh 29 | NadD inh conf inactive
O=C(N[C@H]1C/C=C\C[C@H](CC(=O)N(CCO)Cc2ccccc2)C(=O)N[C@H](Cc2c[nH]c3ccccc23)COC1=O)OCC1c2ccccc2-c2ccccc21	NadD inh 32 | NadD inh conf inactive
COc1ccc2c(c1)CCCN2C(=O)C1CCCN(S(=O)(=O)c2cc(OC)ccc2OC)C1 (centres undefined)	none (no result: LMPTP inh, NadD inh, STEP block, Scp1 inh)
CCOC(=O)[C@@]12CN(C(=O)OC(C)(C)C)CC=C1N(Cc1ccc(OC)cc1)C(=O)[C@H]2CC(=O)NCC1CCCCC1	none (no result: LMPTP inh, NadD inh, STEP block, Scp1 inh)
CCn1cc(/C=N/NC(=O)c2cc3c(ccc4ccccc43)o2)c2ccccc21	NadD inh 36 | NadD inh conf 48
COC(=O)[C@H](C)NC(=O)C(Cc1ccc2c(c1)OCO2)NC(C)=O (some centres undefined)	none (no result: LMPTP inh, NadD inh, STEP block, Scp1 inh)
CCCCN1CCS(=O)(=O)N(Cc2cn(Cc3ccccc3Br)nn2)C(C(=O)OC)C1 (centres undefined)	none (no result: LMPTP inh, NadD inh, STEP block, Scp1 inh)
CCn1nnnc1NCc1cccn1C	NadD inh 35 | NadD inh conf inactive
Cc1cnc(NC(=O)c2ccc(-c3ccc([N+](=O)[O-])cc3)o2)s1	none
Cc1ccc(S(=O)(=O)N(C)[C@H]2C[C@H]3c4cc(N5CCOCC5)ccc4CCN3C[C@H]2[C@H](C)O)cc1	none (no result: LMPTP inh, NadD inh, STEP block, Scp1 inh)
CN1C(=O)C[C@@](C#N)(C(=O)NCc2ccccc2)[C@H]1c1ccccc1	none (no result: LMPTP inh, NadD inh, STEP block, Scp1 inh)
Cc1ccc(C)c(NC(=S)N(Cc2cccc(Br)c2)CC2CCC(C(=O)O)CC2)c1 (centres undefined)	none
C=CCN1[C@H](CC(C)C)COc2cccc(F)c2S1(=O)=O	none (no result: LMPTP inh, NadD inh, STEP block, Scp1 inh)
